The text below walks through data of ChEMBL document CHEMBL3997791, “Nanomolar-Potency Aminophenyl-1,3,5-triazine Activators of the Cystic Fibrosis Transmembrane Conductance Regulator (CFTR) Chloride Channel for Prosecretory Therapy of Dry Eye Diseases” (J Med Chem, 2017).

Data set [1] concerns the target T1, Cystic fibrosis transmembrane conductance regulator (Homo sapiens, UniProt P13569). Briefly: Activation of CFTR in human primary bronchial epithelial cells assessed as increase in short-circuit current up to 10 uM measured after 10 mins in absence of forskolin by voltage clamp method.
Data set [2] can be described thus: Metabolic stability in rat hepatic microsomes assessed as parent compound remaining at 5 uM after 15 mins in presence of NADPH by LC-MS analysis. The settings on record: liver microsomes, read-out: Stability. In kind it is ADME, Microsome. In outline:
(§1)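 Compound at 5 μM incubated at 37 °C with rat liver microsomes (1 mg/mL) in potassium phosphate buffer with 1 mM NADPH; quenched with ice-cold EtOAc, centrifuged, supernatant analysed by LC/MS (C18, water/acetonitrile with 0.1% formic acid gradient, UV 254 nm) for parent remaining; mean ± SEM, n = 3.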
For orientation: Liver microsomes are a subcellular fraction often used to study metabolism.

Data set [3] concerns the target T1, Cystic fibrosis transmembrane conductance regulator. Briefly: Activation of CFTR in human primary bronchial epithelial cells assessed as increase in forskolin-stimulated short-circuit current at 0.1 uM preincubated for 10 mins followed by forskolin addition by voltage clamp method.
The test system of data set [4] is Mus musculus. Briefly: Induction of tear secretion in mouse at 250 pmol administered as single topical dose after 12 to 24 hrs by phenol red thread test. In kind it is functional. The gist of the method: (§2)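 Mice 8–12 weeks (25–35 g); single ocular dose of 250 pmol (100 μM) in 2.5 μL vehicle (0.3% CMC in Ringer's), both eyes treated identically, vehicle control. Tear volume by phenol red thread, 10 s in lateral canthus under isoflurane, before and at set times after dosing. 5 mice, 10 eyes per condition; two-way ANOVA with Dunnett test.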

The subject of data set [5] is Mus musculus. Briefly: Induction of tear secretion in mouse at 250 pmol administered as single topical dose up to 8 hrs by phenol red thread test. In kind it is functional. In outline:
as §2

Data set [6] can be described thus: Chemical stability in opthalmic vehicle containing 0.3% CMC in Ringer's solution at 100 uM up to 24 hrs at 40 degC by LC-MS analysis. It counts as physicochemical. In outline: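 Compound dissolved at 100 μM in ophthalmic vehicle (0.3% CMC in Ringer's solution), held 24 h at 40 °C; chemical integrity checked by LC/MS.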
Data set [7] relates to Mus musculus. Briefly: Induction of tear secretion in mouse assessed as minimum compound concentration required to show maximum effect administered as single topical dose at 1 to 3 hrs post dose by phenol red thread test. It counts as functional. In outline: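 Dose-response in mice: single ocular doses of varied amounts (down to 25 pmol) in 2.5 μL ophthalmic vehicle to both eyes, vehicle control. Tear volume by phenol red thread (10 s, lateral canthus, isoflurane anesthesia) before and at timed points after dosing; 5 mice, 10 eyes per condition.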

A short description of data set [8]: Metabolic stability in rat hepatic microsomes assessed as parent compound remaining at 5 uM after 60 mins in presence of NADPH by LC-MS analysis. The settings on record: liver microsomes, read-out: Stability. In kind it is ADME, Microsome. The gist of the method:
as §1

Active and inactive are the calls of the source. The calls are words filed in the database; no cut-off is given here.

T1 sequence (P13569 whole entry, looked up): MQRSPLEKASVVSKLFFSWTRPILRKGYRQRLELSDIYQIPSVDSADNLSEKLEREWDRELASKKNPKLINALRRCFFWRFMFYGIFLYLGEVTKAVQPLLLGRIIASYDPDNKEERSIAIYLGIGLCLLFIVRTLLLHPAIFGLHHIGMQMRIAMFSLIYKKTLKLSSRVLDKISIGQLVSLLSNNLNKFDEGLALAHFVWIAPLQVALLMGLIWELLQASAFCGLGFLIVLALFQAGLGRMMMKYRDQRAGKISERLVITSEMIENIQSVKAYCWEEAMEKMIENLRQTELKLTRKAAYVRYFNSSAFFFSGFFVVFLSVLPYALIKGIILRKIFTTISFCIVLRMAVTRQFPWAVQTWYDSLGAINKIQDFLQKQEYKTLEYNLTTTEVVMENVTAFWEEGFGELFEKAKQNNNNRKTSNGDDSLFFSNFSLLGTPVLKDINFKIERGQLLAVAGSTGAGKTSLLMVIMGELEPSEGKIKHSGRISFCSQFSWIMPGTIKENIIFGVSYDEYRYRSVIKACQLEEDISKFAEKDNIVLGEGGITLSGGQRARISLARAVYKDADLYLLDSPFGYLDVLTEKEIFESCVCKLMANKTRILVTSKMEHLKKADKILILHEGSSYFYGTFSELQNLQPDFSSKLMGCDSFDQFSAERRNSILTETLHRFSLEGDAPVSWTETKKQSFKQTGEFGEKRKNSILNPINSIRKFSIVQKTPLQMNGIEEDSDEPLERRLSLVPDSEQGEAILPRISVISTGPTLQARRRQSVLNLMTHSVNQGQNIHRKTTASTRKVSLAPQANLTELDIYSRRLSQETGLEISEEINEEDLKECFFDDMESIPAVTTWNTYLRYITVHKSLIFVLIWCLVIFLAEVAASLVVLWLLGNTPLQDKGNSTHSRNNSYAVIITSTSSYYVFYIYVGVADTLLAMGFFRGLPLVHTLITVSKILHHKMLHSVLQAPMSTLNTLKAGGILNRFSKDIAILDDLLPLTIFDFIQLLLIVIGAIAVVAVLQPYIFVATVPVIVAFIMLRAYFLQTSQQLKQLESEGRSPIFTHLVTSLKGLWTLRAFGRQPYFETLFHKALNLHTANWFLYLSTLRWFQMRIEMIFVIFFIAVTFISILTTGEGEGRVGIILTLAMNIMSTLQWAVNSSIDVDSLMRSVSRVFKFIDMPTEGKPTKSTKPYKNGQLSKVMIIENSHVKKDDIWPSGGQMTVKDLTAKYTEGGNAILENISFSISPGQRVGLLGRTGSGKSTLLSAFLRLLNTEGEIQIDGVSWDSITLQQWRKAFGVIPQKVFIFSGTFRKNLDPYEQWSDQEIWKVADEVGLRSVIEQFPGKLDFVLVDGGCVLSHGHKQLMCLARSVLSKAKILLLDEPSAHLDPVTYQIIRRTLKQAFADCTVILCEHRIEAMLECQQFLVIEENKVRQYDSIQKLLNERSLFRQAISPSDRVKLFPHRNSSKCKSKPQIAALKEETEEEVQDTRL

`CNc1nc(Nc2ccccc2)nc(OCC(F)(F)C(F)F)n1`: the outcome (in data set [1]; in the data set on Mus musculus [4]) was inactive. Moreover, the remaining at […], 5 µM in data set [2] was less than 40%. Moreover, the outcome (in data set [3]; in the data set with Mus musculus [5]) was Active. Besides, in data set [6], the Stability entry is reported as “Stable”. Besides, in the data set with Mus musculus [7], the Activity is listed as 25 pmol.
For the compound `CCN(CC)c1nc(Nc2ccc3ncsc3c2)nc(OC(C(F)(F)F)C(F)(F)F)n1`, in data set [8], the remaining at 1 h, 5 µM came out at 60%.
